Test results as given in article PMC10765384 (Bioorganic chemistry, 2023).
Where two headings read alike, the source gives them in different places.

Key:
[1] = tested on: HBV DNA replication in HepAD38 cells; assay: Anti-HBV activity, 7-day assay in HepAD38 cells; assay type: cell-based, hepatitis B virus; conditions: for EC50: read-out: Anti-HBV activity EC50; for EC90: read-out: Anti-HBV activity EC90
[2] = tested on: human peripheral blood mononuclear (PBM) cells; assay: Cytotoxicity, CellTiter 96 assay in PBM cells; assay type: cell-based; conditions: read-out: Cytotoxicity CC50 PBM; PBM cells
In short: (§1)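 Colorimetric non-radioactive cell proliferation read-out (CellTiter 96). CC50 is the test compound concentration that inhibited cell growth by 50%.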

[3] = tested on: human T lymphoblast (CEM) cells; assay: Cytotoxicity, CellTiter 96 assay in CEM cells; assay type: cell-based; conditions: read-out: Cytotoxicity CC50 CEM; CEM cells
In short: as §1

[4] = tested on: African green monkey kidney (Vero) cells; assay: Cytotoxicity, CellTiter 96 assay in Vero cells; assay type: cell-based; conditions: read-out: Cytotoxicity CC50 Vero; Vero cells
In short: as §1

[5] = tested on: human hepatocellular carcinoma (HepG2) cells; assay: Cytotoxicity, CellTiter 96 assay in HepG2 cells; assay type: cell-based; conditions: read-out: Cytotoxicity CC50 HepG2; HepG2 cells
In short: as §1

Formation of glutathione = assay type: in vitro ADME; conditions: human liver microsomes 1 mg/mL, 1 mM GSH, 60 min, 37°C
hERG = hERG (Homo sapiens, UniProt Q12809); assay: hERG inhibition, automated patch clamp in CHO cells; assay type: cell-based; conditions: room temperature
hERG, sequence (Q12809 whole entry): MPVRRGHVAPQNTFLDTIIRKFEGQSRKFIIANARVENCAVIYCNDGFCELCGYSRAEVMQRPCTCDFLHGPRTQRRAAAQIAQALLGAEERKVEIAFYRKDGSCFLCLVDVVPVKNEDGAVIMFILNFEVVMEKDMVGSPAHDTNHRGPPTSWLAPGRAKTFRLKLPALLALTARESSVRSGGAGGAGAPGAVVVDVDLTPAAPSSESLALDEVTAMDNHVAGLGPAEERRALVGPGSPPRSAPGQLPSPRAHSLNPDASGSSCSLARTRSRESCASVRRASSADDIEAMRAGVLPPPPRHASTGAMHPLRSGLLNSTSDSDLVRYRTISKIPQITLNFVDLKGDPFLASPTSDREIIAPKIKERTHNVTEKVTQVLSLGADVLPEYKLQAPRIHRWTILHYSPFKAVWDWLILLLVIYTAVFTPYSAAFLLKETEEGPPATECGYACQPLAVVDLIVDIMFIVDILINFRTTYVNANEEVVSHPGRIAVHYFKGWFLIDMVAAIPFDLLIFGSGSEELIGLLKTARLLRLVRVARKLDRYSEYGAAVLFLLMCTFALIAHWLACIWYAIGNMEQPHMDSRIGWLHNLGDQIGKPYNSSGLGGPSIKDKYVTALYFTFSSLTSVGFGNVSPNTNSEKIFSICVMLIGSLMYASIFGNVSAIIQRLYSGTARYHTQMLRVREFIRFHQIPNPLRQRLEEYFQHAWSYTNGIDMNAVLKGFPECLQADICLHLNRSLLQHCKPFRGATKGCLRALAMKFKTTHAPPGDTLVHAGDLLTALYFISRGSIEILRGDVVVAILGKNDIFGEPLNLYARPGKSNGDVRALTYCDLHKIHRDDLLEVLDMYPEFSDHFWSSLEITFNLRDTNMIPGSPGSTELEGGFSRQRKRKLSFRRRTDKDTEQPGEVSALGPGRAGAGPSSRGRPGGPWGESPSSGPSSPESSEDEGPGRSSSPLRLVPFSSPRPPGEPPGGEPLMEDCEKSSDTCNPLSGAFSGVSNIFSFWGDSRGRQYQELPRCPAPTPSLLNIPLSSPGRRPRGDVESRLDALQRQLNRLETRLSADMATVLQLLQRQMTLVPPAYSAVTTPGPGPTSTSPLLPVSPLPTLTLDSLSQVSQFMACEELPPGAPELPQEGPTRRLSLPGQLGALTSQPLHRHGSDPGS
In short: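 Test article was applied at concentrations up to 10 μM, with n ≥ 3 per compound.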

CYP 1A2 = biological target: T1, CYP 1A2 (Homo sapiens, UniProt P05177); assay: CYP inhibition in human liver microsomes; assay type: in vitro ADME
T1 sequence (P05177 1-516): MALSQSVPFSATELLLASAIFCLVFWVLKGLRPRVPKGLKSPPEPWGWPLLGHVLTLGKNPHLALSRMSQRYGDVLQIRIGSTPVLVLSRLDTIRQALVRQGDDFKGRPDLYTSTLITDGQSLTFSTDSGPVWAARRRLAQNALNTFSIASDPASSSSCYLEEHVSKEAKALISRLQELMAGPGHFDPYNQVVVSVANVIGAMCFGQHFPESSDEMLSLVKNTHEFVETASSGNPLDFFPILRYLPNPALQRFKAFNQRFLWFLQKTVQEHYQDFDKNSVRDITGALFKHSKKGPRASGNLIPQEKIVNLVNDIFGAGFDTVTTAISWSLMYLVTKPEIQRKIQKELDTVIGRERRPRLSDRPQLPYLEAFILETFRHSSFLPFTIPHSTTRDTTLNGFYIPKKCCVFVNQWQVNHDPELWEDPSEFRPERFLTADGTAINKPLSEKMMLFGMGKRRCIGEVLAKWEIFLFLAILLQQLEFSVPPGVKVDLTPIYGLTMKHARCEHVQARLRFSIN
In short: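 Known CYP450 probe substrates were incubated with human liver microsomes (0.05–0.2 mg/mL), 1 mM NADPH, 100 mM potassium phosphate pH 7.4 and 3 mM MgCl2 at 37°C, with or without 10 μM test compound, in duplicate. Reactions were quenched with a solution containing internal standards. Each substrate's signature metabolite was quantified by LC/MS/MS.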

CYP 2B6 = biological target: T2, CYP 2B6 (Homo sapiens, UniProt P20813); assay: CYP inhibition in human liver microsomes; assay type: in vitro ADME
T2 sequence (P20813 1-491): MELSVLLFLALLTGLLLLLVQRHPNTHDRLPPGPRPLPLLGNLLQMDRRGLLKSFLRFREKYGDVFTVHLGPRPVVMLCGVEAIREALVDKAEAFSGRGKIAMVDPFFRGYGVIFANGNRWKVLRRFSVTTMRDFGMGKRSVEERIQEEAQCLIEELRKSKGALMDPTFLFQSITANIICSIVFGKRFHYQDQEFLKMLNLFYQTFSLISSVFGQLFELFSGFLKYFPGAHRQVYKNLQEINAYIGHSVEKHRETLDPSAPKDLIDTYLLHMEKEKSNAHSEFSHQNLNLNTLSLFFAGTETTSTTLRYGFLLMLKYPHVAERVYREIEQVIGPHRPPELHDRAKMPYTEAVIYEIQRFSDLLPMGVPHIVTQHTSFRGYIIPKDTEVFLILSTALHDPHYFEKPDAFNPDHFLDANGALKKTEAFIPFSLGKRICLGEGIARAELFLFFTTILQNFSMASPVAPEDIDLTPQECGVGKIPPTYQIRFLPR

CYP 2C8 = biological target: T3, CYP 2C8 (Homo sapiens, UniProt P10632); assay: CYP inhibition in human liver microsomes; assay type: in vitro ADME
T3 sequence (P10632 1-490): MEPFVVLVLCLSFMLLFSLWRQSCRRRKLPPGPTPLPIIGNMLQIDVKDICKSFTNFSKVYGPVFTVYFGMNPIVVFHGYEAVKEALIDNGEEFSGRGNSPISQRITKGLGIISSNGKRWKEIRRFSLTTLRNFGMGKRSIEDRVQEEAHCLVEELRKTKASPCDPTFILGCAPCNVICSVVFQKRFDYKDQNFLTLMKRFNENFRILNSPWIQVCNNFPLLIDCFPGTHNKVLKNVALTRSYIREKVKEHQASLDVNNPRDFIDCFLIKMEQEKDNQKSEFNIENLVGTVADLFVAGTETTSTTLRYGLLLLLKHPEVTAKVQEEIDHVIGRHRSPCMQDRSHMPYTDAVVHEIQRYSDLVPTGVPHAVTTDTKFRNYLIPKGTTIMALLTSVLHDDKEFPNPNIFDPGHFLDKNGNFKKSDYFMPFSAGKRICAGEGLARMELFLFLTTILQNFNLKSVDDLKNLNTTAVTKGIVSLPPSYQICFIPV

CYP 2C9 = CYP 2C9 (Homo sapiens, UniProt P11712); assay: CYP inhibition in human liver microsomes; assay type: in vitro ADME
CYP 2C9, sequence (P11712 whole entry): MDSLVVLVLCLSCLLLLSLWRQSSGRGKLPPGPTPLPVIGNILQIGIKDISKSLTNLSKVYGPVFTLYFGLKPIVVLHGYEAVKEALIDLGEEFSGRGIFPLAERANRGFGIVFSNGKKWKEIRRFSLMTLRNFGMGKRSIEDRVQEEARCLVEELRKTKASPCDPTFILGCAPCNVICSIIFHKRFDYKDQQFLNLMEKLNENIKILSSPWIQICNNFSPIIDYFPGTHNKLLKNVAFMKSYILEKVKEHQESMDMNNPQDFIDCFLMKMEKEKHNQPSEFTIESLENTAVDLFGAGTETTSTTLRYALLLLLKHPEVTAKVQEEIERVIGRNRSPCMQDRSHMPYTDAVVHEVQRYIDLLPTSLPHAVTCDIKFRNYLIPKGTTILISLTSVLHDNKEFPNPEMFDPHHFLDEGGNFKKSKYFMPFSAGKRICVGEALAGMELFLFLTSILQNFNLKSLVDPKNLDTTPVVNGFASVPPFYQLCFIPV

CYP 2C19 = CYP 2C19 (Homo sapiens, UniProt P33261); assay: CYP inhibition in human liver microsomes; assay type: in vitro ADME
CYP 2C19, sequence (P33261 whole entry): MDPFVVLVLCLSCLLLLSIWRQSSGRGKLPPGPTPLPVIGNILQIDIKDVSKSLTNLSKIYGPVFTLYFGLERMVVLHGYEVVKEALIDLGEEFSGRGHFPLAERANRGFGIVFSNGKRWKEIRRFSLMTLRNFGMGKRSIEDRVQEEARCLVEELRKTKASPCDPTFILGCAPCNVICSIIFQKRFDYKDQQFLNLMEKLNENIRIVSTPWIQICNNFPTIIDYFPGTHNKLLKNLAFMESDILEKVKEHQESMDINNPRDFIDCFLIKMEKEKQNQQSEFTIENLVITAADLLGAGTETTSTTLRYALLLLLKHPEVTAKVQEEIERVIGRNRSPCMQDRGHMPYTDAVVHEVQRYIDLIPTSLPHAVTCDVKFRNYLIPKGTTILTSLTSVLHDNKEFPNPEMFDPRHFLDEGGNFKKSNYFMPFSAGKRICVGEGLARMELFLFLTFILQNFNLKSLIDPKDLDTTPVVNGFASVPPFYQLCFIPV

CYP 2D6 = CYP 2D6 (Homo sapiens, UniProt P10635); assay: CYP inhibition in human liver microsomes; assay type: in vitro ADME
CYP 2D6, sequence (P10635 whole entry): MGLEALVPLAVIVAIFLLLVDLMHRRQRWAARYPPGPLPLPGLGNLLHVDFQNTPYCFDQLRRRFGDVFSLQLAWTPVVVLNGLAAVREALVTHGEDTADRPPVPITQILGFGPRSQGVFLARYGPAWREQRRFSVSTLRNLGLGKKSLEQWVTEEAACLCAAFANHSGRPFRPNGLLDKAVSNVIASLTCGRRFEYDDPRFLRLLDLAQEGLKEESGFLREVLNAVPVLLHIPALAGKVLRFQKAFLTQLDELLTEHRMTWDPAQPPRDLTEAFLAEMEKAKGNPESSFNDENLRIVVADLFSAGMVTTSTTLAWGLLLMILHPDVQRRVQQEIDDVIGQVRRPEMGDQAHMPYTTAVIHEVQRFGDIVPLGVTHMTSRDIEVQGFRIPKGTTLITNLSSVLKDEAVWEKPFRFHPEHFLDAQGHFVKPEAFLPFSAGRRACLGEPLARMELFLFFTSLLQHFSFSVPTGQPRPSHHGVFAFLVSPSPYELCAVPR

CYP 3A4 = CYP 3A4 (Homo sapiens, UniProt P08684); assay: CYP inhibition in human liver microsomes; assay type: in vitro ADME; conditions: for CYP Inhibition (% at 10 μM) 3A4-M: midazolam substrate; for CYP Inhibition (% at 10 μM) 3A4-T: testosterone substrate
CYP 3A4, sequence (P08684 whole entry): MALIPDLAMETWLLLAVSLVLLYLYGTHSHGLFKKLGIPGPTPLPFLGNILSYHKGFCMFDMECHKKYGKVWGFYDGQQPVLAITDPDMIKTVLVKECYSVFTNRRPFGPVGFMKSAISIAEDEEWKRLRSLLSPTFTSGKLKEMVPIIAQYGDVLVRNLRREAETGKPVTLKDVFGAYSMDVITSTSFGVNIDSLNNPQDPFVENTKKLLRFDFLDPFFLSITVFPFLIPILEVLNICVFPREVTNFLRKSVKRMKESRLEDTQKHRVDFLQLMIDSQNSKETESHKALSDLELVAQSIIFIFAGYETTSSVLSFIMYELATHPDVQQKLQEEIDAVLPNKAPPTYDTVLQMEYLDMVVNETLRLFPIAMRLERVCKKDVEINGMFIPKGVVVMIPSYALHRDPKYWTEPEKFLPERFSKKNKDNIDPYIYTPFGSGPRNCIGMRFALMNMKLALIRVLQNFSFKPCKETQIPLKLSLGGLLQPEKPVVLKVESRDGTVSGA

Caco-2 cell monolayer = assay: Cell permeability across Caco-2 cell monolayer; assay type: in vitro ADME
In short: (§2)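 Bidirectional transport of 2 μM test compound across Caco-2 monolayers at pH 7.4, in duplicate, with final DMSO below 1%. Plates were held 2 hr at 37°C, 5% CO2, saturated humidity, without shaking. Starting, donor and receiver solutions were analysed by LC/MS/MS. Lucifer yellow rejection after transport checked monolayer integrity.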

[6] = Liver microsome stability, mouse; assay type: in vitro ADME
In short: (§3)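 Test compound (1 μM), alone or with ritonavir at 0.3, 1 or 3 μM, was incubated with 1 mg/mL mouse or human liver microsomes in 100 mM potassium phosphate pH 7.4 with 5 mM MgCl2. NADPH (final 1 mM) started the reaction at 37°C. Aliquots at 0–90 min were quenched in ice-cold methanol, centrifuged, diluted 1:1 with water, and analysed by LC-MS/MS. Propranolol was the positive control.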

[7] = Liver microsome stability, human; assay type: in vitro ADME
In short: as §3

HBV = conditions: humanized mouse model, in combination with entecavir; ref [7],[8]; cited from earlier work
[8] = Cytotoxicity, CellTiter 96 assay in PBM cells; assay type: cell-based, human; conditions: human, peripheral blood mononuclear (PBM) cells
In short: as §1

[9] = Cytotoxicity, CellTiter 96 assay in CEM cells; assay type: cell-based, human; conditions: human, T lymphoblast (CEM) cells
In short: as §1

[10] = Cytotoxicity, CellTiter 96 assay in Vero cells; assay type: cell-based, African green monkey; conditions: African green monkey, kidney (Vero) cells
In short: as §1

[11] = Cytotoxicity, CellTiter 96 assay in HepG2 cells; assay type: cell-based, human; conditions: human, hepatocellular carcinoma (HepG2) cells
In short: as §1

[12] = Cell permeability across Caco-2 cell monolayer; assay type: in vitro ADME; conditions: human
In short: as §2

[13] = HepAD38 cells, 7-day assay, HBV DNA
[14] = Hepatitis B virus, HePAD38, 168 h

SMILES | CYP Inhibition (% at 10 μM) 1A2 (CYP 1A2) [%] | CYP Inhibition (% at 10 μM) 2B6 (CYP 2B6) [%] | CYP Inhibition (% at 10 μM) 2C8 (CYP 2C8) [%] | CYP Inhibition (% at 10 μM) 2C9 (CYP 2C9) [%] | CYP Inhibition (% at 10 μM) 2C19 (CYP 2C19) [%] | CYP Inhibition (% at 10 μM) 2D6 (CYP 2D6) [%] | CYP Inhibition (% at 10 μM) 3A4-M (CYP 3A4) [%] | CYP Inhibition (% at 10 μM) 3A4-T (CYP 3A4) [%] | EC50 [1, 14] [nM] | EC90 [1, 14] [µM] | CC50 [8] [µM] | CC50 [9] [µM] | CC50 [10] [µM] | CC50 [11] [µM] | also measured
C#CCNC(=O)C(=O)c1c(C)c(C(=O)Nc2ccc(F)c(F)c2)n(C)c1C [GLP-26, reference compound] | −9.6 | −1.6 | 54 | 11.7 | 15.9 | 9.5 | −7.2 | 8.3 | – | – | – | – | – | – | EC50 [1, 13]: 4.6 ± 2 nM; EC90 [1, 13]: 0.0168 ± 0.0071 µM; CC50 [2]: > 100 µM; CC50 [3]: > 100 µM; CC50 [4]: 46 ± 30 µM; CC50 [5]: > 100 µM; GSH % Reactive metabolites at 25 μM (Formation of glutathione): 0.8%; hERG % Inhibition at 10 μM (hERG): 46.6%; Permeability A-B (Caco-2 cell monolayer; Caco-2, 2 μM, pH 7.4, 2 hr, A-B): 23.5 10^−6 cm/s; Permeability B-A (Caco-2 cell monolayer; Caco-2, 2 μM, pH 7.4, 2 hr, B-A): 22.8 10^−6 cm/s; Mean Recovery % A-B (Caco-2 cell monolayer; Caco-2, A-B): 86.3%; Mean Recovery % B-A (Caco-2 cell monolayer; Caco-2, B-A): 98.7%; Liver microsome stability t1/2 Mouse ([6]; mouse liver microsomes 1 mg/mL, compound alone): 41 min; Liver microsome stability t1/2 Human ([7]; human liver microsomes 1 mg/mL, compound alone): >60 min; antiviral response (HBV): sustained antiviral response up to 12 weeks post treatment
C#CCn1c(C)c(C(=O)C(=O)NC(C)(C)C#C)c(C)c1C(=O)Nc1ccc(F)c(F)c1 [Compound 10a, N-(3,4-Difluorophenyl)-3,5-dimethyl-4-(2-((2-methylbut-3-yn-2-yl)amino)-2-oxoacetyl)-1-(prop-2-yn-1-yl)-1H-pyrrole-2-carboxamide] | 9 | 5 | 95 | 40 | 34 | 8 | 40 | 40 | 0.02 ± 0.03 | 0.0016 ± 0.0008 | > 100 | > 100 | > 100 | > 100 | Papp A→B at 2 h, 2 μM ([12]; Caco-2, pH 7.4): 33.5 ×10⁻⁶ cm/s; Papp B→A at 2 h, 2 μM ([12]; Caco-2, pH 7.4): 10.9 ×10⁻⁶ cm/s; recovery at 2 h, 2 μM ([12]; Caco-2, pH 7.4, Mean Recovery % A-B, Caco-2, A-B): 100%; recovery at 2 h, 2 μM ([12]; Caco-2, pH 7.4, Mean Recovery % B-A, Caco-2, B-A): 74.6%; fold improvement of half-life on co-incubation with ritonavir ([6]; mouse liver microsomes, ritonavir at ratios up to 1/3): 45 fold; half-life at 1 μM ([6]; mouse, mouse liver microsomes, pH 7.4): 2.4 min; fold improvement of half-life on co-incubation with ritonavir ([7]; human liver microsomes, ritonavir at ratios up to 1/3): two-fold; half-life at 1 μM ([7]; human, human liver microsomes, pH 7.4): 9 min
C#CCNC(=O)C(=O)c1c(C)c(C(=O)Nc2ccc(F)c(F)c2)n(CCC)c1C [Compound 5b, N-(3,4-Difluorophenyl)-3,5-dimethyl-4-(2-oxo-2-(prop-2-yn-1-ylamino)acetyl)-1-propyl-1H-pyrrole-2-carboxamide] | – | – | – | – | – | – | – | – | 9.1 ± 3.7 | 0.044 ± 0.021 | > 100 | > 100 | > 100 | > 100 | –
